Screens deposited in PubChem BioAssay by The Scripps Research Institute Molecular Screening Center.
Rows were chosen to be rich in hits. Some 1.6% of all compounds tested hit in one or more screens of this group.
procasp7 counter: counter-screen for procaspase-3 activators: activators of human procaspase-7; recombinant procaspase-7, Ac-DEVD-pNA absorbance 405 nm; D23A/D198A/D206A triple mutant, cannot self-cleave; scale: DMSO 0, 5 µM enzyme 100; activation, % at 8.5 µM; AID 463210; 330,000 compounds, 0.093% hits;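 active = percent activation above the screen-wide mean plus 3 SD, cut at about 25% in these data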
Target sequence (P55210 whole entry D23A/D198A/D206A): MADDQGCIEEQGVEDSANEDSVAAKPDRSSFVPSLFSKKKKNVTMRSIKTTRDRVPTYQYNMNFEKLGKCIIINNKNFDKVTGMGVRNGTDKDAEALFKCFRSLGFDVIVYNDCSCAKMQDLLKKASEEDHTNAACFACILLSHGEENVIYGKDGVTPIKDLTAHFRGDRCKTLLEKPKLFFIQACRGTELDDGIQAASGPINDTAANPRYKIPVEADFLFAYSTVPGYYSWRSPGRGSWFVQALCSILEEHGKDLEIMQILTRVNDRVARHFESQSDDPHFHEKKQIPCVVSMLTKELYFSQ
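Detection: p-Nitroaniline absorbance at 405 nm, read at 0 and 120 min; system: Uncleavable procaspase-7 mutant enzyme; evaluation: % activation from two-timepoint absorbance difference, scaled to controls; times: 1 h enzyme–compound preincubation and 2 h substrate reaction, both 25 °C; buffer or medium: Zinc-free HEPES pH 7.4 with 300 mM NaCl, 0.01% Triton X-100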
PLCg1 inh: inhibitors of human phospholipase C gamma1; P19174; purified PLC-gamma1, fluorogenic substrate, fluorescence; inhibition, % at 12.2 µM; 370,000 compounds, 0.84% hits; in the data active = inhibition above about 9.5%
sPLA2-III inh: Inhibits HGIII-sPLA2 liposome hydrolysis, primary screen; Q9NZ20; QFRET BODIPY PC-A2 liposome hydrolysis, fluorescence; inhibition, % at 12.2 µM; 370,000 compounds, 0.56% hits;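 active = inhibition above mean plus 3 SD of compounds lying within the high and low control bounds, cut at about 19% in these data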
PLCb3 inh: inhibitors of human phospholipase C beta3. Q01970. Purified PLC-beta3, fluorogenic substrate, fluorescence. inhibition, % at 12.2 µM. 370,000 compounds, 0.18% hits. AID 720704; in the data active = inhibition above about 11%
procasp3 activ: activators of human procaspase-3 | recombinant procaspase-3 D3A, Ac-DEVD-pNA absorbance 405 nm | activation, % at 8.5 µM | 330,000 compounds, 0.11% hits | AID 463141 | P42574;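 active = activation above the mean of all tested compounds plus 3 SD, cut at about 21% in these data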
Target sequence (P42574 whole entry D9A/D28A/D175A): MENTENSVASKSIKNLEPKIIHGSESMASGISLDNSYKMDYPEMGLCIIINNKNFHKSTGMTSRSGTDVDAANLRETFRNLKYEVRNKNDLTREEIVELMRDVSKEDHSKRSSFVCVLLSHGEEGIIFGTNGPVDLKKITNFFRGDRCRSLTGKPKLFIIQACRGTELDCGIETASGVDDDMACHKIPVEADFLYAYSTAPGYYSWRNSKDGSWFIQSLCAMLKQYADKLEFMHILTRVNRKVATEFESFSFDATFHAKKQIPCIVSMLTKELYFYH
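Evaluation: percent activation relative to control range; Material: Procaspase-3 D3A mutant, all three cleavage aspartates alanine; Compound: single dose, 8.5 µM nominal compound, 0.8% DMSO; Replication: one well per compound; Signal: absorbance at 405 nm, 0 and 120 min; Schedule: 1 h preincubation plus 2 h reaction at 25 °C.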
hGIII sPLA2 conf: human GIII-sPLA2 inhibition, confirmation | shares compounds with sPLA2-III inh | recombinant hGIII-sPLA2, BODIPY PC-A2 QFRET fluorescence | inhibition, % at 12.2 µM | 2,000 compounds, 34% hits | AID 743280;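 active = mean inhibition across triplicates above the hit cutoff set in the earlier primary screen, cut at about 19% in these data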
535nm interf: optically interferes with 535nm fluorescence in sPLA2 counter-screen | shares compounds with sPLA2-III inh | BODIPY FL product fluorescence interference, QFRET | inhibition, % at 12.2 µM | 2,000 compounds, 8.5% hits;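 active = average inhibition above the solvent-only control mean plus 3 SD, cut at about 6% in these data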
BODIPY interf DR: interferes with 535nm fluorescence in dose response counter-screen; shares compounds with sPLA2-III inh; BODIPY FL product fluorescence interference, cell-free; IC50, µM; 240 tested, under 10 active;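 active = IC50 at or below 10 µM; inactive = IC50 above 10 µM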
Hits are given with their value; - = inactive; . = no result shown; ! = not confirmed by another sample.

SMILES	procasp7 counter	PLCg1 inh	sPLA2-III inh	PLCb3 inh	procasp3 activ	hGIII sPLA2 conf	535nm interf	others
CC(OC(=O)c1cc2c(s1)CCCCC2)C(=O)NC(N)=O (stereo unspecified)	-	-	-	-	-	.	.
CCOC(=O)[C@@]12CN(C(=O)OC(C)(C)C)CC=C1N(Cc1ccc(OC)cc1)C(=O)[C@H]2CC(=O)NCc1cccs1	.	-	-	-	.	.	.
CC(CCc1ccccc1)NC(=O)CCNC(=O)c1ccccc1Cl (stereo unspecified)	-	-	-	-	-	.	.
CCSC1=NCCN1S(=O)(=O)c1ccc(Cl)cc1	-	-	22.0	-	-	-	-
CCOc1ccccc1NC(=O)COc1coc(CN2CCCc3ccccc32)cc1=O	-	-	-	-	-	.	.
CC(C)C(N)c1csc(Nc2ccc(C(F)(F)F)cn2)n1 (stereo unspecified)	.	-	23	-	.	-	-
Brc1ccc(/C=N/Nc2ccc3ccccc3n2)cc1	-	-	-	-	-	.	.
CCCCCCN1CCN(C2CN(Cc3cn(CCCC(=O)OC)nn3)S(=O)(=O)C2)CC1 (stereo unspecified)	.	-	21	-	.	-	-
CCOc1ccc(NC(=O)CN(C)C(=O)c2ccc(=O)[nH]c2)cc1OCC	.	-	-	-	.	.	.
COc1ccc(NS(=O)(=O)c2cc(N)ccc2N2CCOCC2)cc1	-	-	-	-	-	.	.
O=C(CC1S/C(=N\S(=O)(=O)c2ccccc2)N(c2ccccc2)C1=O)Nc1ccc(F)cc1 (stereo unspecified)	-	-	-	-	-	.	.
c1ccc2cc(Cn3ccc4ccc(-c5ccc6cc[nH]c6c5)cc43)ccc2c1	.	-	23	-	.	-	10
Fc1cccc(/C=N/Nc2ncnc3nc[nH]c23)c1	-	-	-	-	-	.	.
O=C(NCCNc1ccc([N+](=O)[O-])cc1)c1cccc(Br)c1	-	-	23.1	-	-	-	-
O=C1NC(=S)NC1=Cc1ccccc1O	.	-	22	-	.	-	-
O=C(CCCNC(=O)c1ccc(Cl)cc1)Nc1ccccc1F	-	-	21	-	-	-	-
O=C(Nc1cccc2ccccc12)c1ccc(F)cc1	-	-	-	-	-	.	.
CC1CCN(CCCCOc2ccc(Br)cc2)CC1	-	-	20	-	-	-	-
Cc1cc(C(=O)NNC(=S)NCc2ccco2)n(C)n1	-	-	-	-	-	.	.
COC(=O)C1=C(C)N(Cc2ccccc2)C(=S)N[C@H]1c1ccc(Br)cc1	-	-	-	-	-	.	.
CC(C)N=c1scc(-c2cccs2)n1/N=C/c1ccc(O)c(O)c1O	-	-	37.9	-	-	53.5	-	BODIPY interf DR=-
CCOC(=O)C1=C(COC(=O)c2cc(S(=O)(=O)N(C)C)ccc2C)NC(=O)NC1C (stereo unspecified)	-	-	-	-	-	.	.
O=C(NC(=S)NNC(=O)c1ccccc1O)c1ccc(F)cc1	-	-	35	-	-	31	-
O=C(CN1CCN(S(=O)(=O)c2ccc(F)cc2)CC1)Nc1ccccc1C(=O)NC1CC1	.	-	-	-	.	.	.
O=Cc1ccnc(-c2ccc(OC(=O)c3ccco3)cc2)n1	-	-	-	-	-	.	.
SMILES	procasp7 counter	PLCg1 inh	sPLA2-III inh	PLCb3 inh	procasp3 activ	hGIII sPLA2 conf	535nm interf	others
CCOc1ccc(N=Nc2c(=O)[nH]n3c(C)cc(C)nc23)cc1	-	-	-	-	-	.	.
NC(=O)c1cc([N+](=O)[O-])ccc1NCc1cnccn1	-	-	20	-	-	-	-
CN1CCN(CC(=O)Nc2ccccc2C(F)(F)F)CC1	-	-	22.4	-	-	-	-
C(=C\N1CCCCCC1)/c1nnnn1-c1ccc(-c2ccccc2)cc1	-	-	20	-	-	-	-
OC(CNCCNc1ncccc1C(F)(F)F)Cn1ccc2ccccc21 (stereo unspecified)	-	-	-	-	-	.	.
CC(C)Cn1c(-c2ccc(Br)cc2)c[nH]c1=S	-	-	28	-	-	37	-
COc1ccc(F)cc1S(=O)(=O)N1CCN(C(=O)c2ccco2)CC1	-	-	-	-	-	.	.
CCOc1ccc(C2OCCC(C)O2)cc1OC (stereo unspecified)	.	-	19.9	-	.	-	-
CCOC(=O)NC(=O)CSc1nc2ccccc2[nH]1	-	-	-	-	-	.	.
CC(C)CN(CCCNC(=O)CN1N=C(c2ccc(Cl)cc2)CCC1=O)CC(C)C	-	-	25	-	-	32	-
CC(=O)Nc1ccc(NC(=S)NC(=O)c2ccc([N+](=O)[O-])cc2)cc1	-	-	24	-	-	-	-
CCOc1ccc(N/C=C/C(=O)c2ccc(OC)c(OC)c2)cc1	-	-	-	-	-	.	.
COc1cccc(-n2c(SCc3cc(=O)oc4cc(O)c(O)cc34)nc3ccccc3c2=O)c1	-	-	20	-	-	-	-
O=C(CSc1ccccc1)NNC(=O)c1ccccc1O	-	-	20	-	-	-	-
COc1ccc(C(=O)Nc2ccc(C)cc2C(=O)c2ccccc2)cc1	-	-	-	-	-	.	.
C=CCNc1nc(N)c([N+](=O)[O-])c(NCCO)n1	-	-	-	-	-	.	.
O=[N+]([O-])C1=CC=C2C(=NC3(CCCCC3)N2O)C1=NC1CCCCC1	-	-	19	-	-	25	-
CCn1cc(C(=O)Nc2sc(C)c(C)c2C(=O)OC)cn1	-	-	20.3	-	-	-	-
Cc1ccc(NC(=S)NC2CC3CCC(C2)N3Cc2ccco2)c(C)c1 (stereo unspecified)	-	-	-	-	-	.	.
NCCOc1ccc(C23CC4CC(CC(C4)C2)C3)cc1	-	-	31.2	-	-	-	-
COC(=O)[C@@H]1C(c2c(OC)cc(OC)cc2OC)=NO[C@H]1C(=O)OC	-	-	20.2	-	-	-	-
CC1=C(C(=O)N(C(C)C)C(C)C)CC(CC(=O)NCCCCc2ccccc2)C(=O)N1Cc1ccc(F)cc1 (stereo unspecified)	.	-	-	-	.	.	.
CC(C)(C)C(=O)NC(=S)Nc1ccc(F)cc1	-	-	22.8	-	-	-	-
